Screens as filed in PubChem BioAssay.
HTR2A ag = mouse Htr2a agonists via beta-arrestin recruitment, primary screen, cell-based, luminescence. 5-hydroxytryptamine receptor 2A (Mus musculus), P35363. CHO-K1 mHTR2A beta-arrestin complementation; percent of 30 µM serotonin response. activation, % at 7.6 µM. 360,000 tested, 0.66% active;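 active means activation above a run cutoff, the mean activation of all tested compounds plus 3 SD, cut at about 14% in these data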
bovine MsrA act = bovine MsrA enzyme activators, primary screen, biochemical, absorbance, HTS; AID 602163, 2012; purified bovine MsrA, absorbance read-out; 360,000 tested, 0.3% active; activation, % at 10.6 µM; in the data active means activation above about 7.5%
TbMetRS inhib = T. brucei MetRS inhibitors, primary screen, biochemical, luminescence | methionyl-tRNA synthetase (Trypanosoma brucei brucei) | AID 624268, 2012 | 360,000 tested, 0.4% active | inhibition, % at 11.9 µM | purified T. brucei MetRS, ATP depletion, Kinase-Glo luminescence;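 active means inhibition above a per-plate cutoff of the control wells' mean inhibition plus 3 SD, cut at about 5.5% in these data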
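Material – parasite MetRS enzyme · Medium – HEPES-MgCl2-KCl buffer plus DTT, spermine, BSA, pyrophosphatase · Reagent – ATP, methionine and E. coli bulk tRNA substrates · Times – 15 min enzyme-compound preincubation, 2 h reaction, 10 min detection, 25 °C · Measured by – luminescence of leftover ATP · Evaluation – percent inhibition relative to median high and low control wells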
MsrA inh = bovine MsrA enzyme inhibitors, primary screen, biochemical, absorbance, HTS; Methionine sulfoxide reductase A (Bos taurus); inhibition, % at 15.5 µM; 360,000 tested, 0.75% active; AID 651718, 2012; purified bovine MsrA, absorbance read-out; in the data active means inhibition above about 4.5%
AI-2 QS modul = Vibrio harveyi AI-2 quorum sensing modulators, primary screen, JMH597 strain, luminescence/OD600 ratio; Vibrio harveyi JMH597 AI-2 luminescence/OD600 ratio, 9 h; hits give low values; strain lacks LuxN and CqsS sensors; 0 = neutral-control median; activity change, % at 7.5 µM; 300,000 tested, 0.4% active; AID 2094, 2009; in the data active means activity change below about -75%, passing the limit was not always enough;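 further: luminescence divided by OD600 gain over 9 h not by final OD600 alone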
AHR act = AHR activators, primary screen, cell-based, luminescence, luciferase reporter, human. AHR-responsive luciferase reporter cells. activation, % at 5 µM. 320,000 tested, 2.5% active. AID 2796, 2010; in the data active means activation above about 47%
MOR ag counter = OPRM1 agonists via beta-arrestin recruitment, confirmation, counter-screen for mouse HTR2A agonist project, cell-based, luminescence, single concentration; 2,300 tested, 5.3% active; AID 624380, 2012; shares compounds with HTR2A ag; activation, % at 9.3 µM; U2OS OPRM1 beta-arrestin PathHunter; DMSO 0%, DAMGO 9.3 µM 100%;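 active means mean activation above the mean of DMSO-only wells plus 3 SD, cut at about 0.5% in these data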
m5-HT2A ag conf = mouse HTR2A agonists, beta-arrestin recruitment, confirmation, cell-based, luminescence, CHO-K1 PathHunter, triplicate; shares compounds with HTR2A ag; DMSO 0%, 30 µM serotonin 100%; activation, % at 7.6 µM; 2,300 tested, 19% active; AID 624381, 2012;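 active means mean activation across triplicates above the hit threshold derived in the original primary screen, cut at about 15% in these data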
Each line names hits and unclear results; the compound was inactive in the other large screens (follow-up assays come after a bar, where shown). Shown are actives, neighbours in structure and some others; about 4.4% of the full set was active somewhere.

CC(C)C[C@@H]1Cc2[nH][nH]c(=O)c2[C@H](C(C)C)O1	none (no result: AI-2 QS modul, AHR act)
Cc1ccccc1OCc1nnc(SCC(=O)NCc2ccccc2)n1C	none
Nc1ncnc2c1ncn2[C@@H]1O[C@H](C(=O)N2CCC[C@@H]2C(=O)OCc2ccccc2)[C@@H](O)[C@H]1O	HTR2A ag 14.9 (no result: AI-2 QS modul, AHR act) | MOR ag counter inactive | m5-HT2A ag conf inactive
COc1ccc2c(c1)CC/C2=N\NC(=O)c1ccccc1	HTR2A ag 15.2 | MOR ag counter inactive | m5-HT2A ag conf inactive
CCC(C)N(C(=O)COC(=O)CSc1ccc(C)c(C)c1)C1CCS(=O)(=O)C1 (centres undefined)	HTR2A ag 15.3 (no result: AI-2 QS modul) | MOR ag counter inactive | m5-HT2A ag conf inactive
O=C(Nc1ccc(F)cc1F)N1CCCCCC1	none
CCc1cccc(C)c1NC(=O)CC(C)(C)CC(=O)O	HTR2A ag 17.7 | MOR ag counter inactive | m5-HT2A ag conf inactive
CCC1(C)CC(CC(=O)O)(c2ccccc2OC)CCO1 (centres undefined)	HTR2A ag 15 | MOR ag counter inactive | m5-HT2A ag conf inactive
CC1(OC(=O)C2CCCC2)C(=O)C=C2C=C(c3ccsc3)N(c3ccccc3)C=C2C1=O (centres undefined)	none
CC(C)CCN(C)[C@H]1C[C@H]2c3[nH]c4ccccc4c3CCN2C[C@H]1[C@H](C)O	none (no result: HTR2A ag, bovine MsrA act, TbMetRS inhib, AI-2 QS modul, AHR act)
COCC(=O)NCCc1nc2ccccc2[nH]1	none
Cc1nnc(NC(=O)CCC(=O)N2CCN(S(=O)(=O)c3cc([N+](=O)[O-])ccc3C)CC2)s1	none (no result: AI-2 QS modul)
O=C(Nc1ccc2oc(-c3cccnc3)nc2c1)c1ccco1	HTR2A ag 14.6 | MOR ag counter inactive | m5-HT2A ag conf inactive
O=C(Cc1cc(C(F)(F)F)cc(C(F)(F)F)c1)Nc1c(-c2ccccc2)[nH][nH]c1=O	HTR2A ag 28 (no result: bovine MsrA act, AI-2 QS modul, AHR act) | MOR ag counter inactive | m5-HT2A ag conf inactive
Cc1[nH]c2ccccc2c1NC(=O)CN1CCN(C(=O)c2ccco2)CC1	HTR2A ag 22.2 | MOR ag counter inactive | m5-HT2A ag conf 81.5
O=C(c1ccco1)N1CCN(Cc2ccc(Br)cc2)CC1	HTR2A ag 15 | MOR ag counter inactive | m5-HT2A ag conf 90
CN(CC(=O)Nc1cccnc1)S(=O)(=O)c1ccc(Br)cc1	HTR2A ag 16.9 | MOR ag counter inactive | m5-HT2A ag conf inactive
Cc1c(C(=O)N2CCOCC2)sc(NC(=O)C(C)C)c1C#N	none
COc1ccc(C(=O)C(=O)N2CCN(S(=O)(=O)c3cccc4c(N(C)C)cccc34)CC2)cc1OC	none (no result: HTR2A ag, bovine MsrA act, TbMetRS inhib, AI-2 QS modul, AHR act)
C[C@@H]1ON(C)[C@H]2C[C@H]3c4cc(-c5cc6ccccc6o5)ccc4CCN3C[C@@H]12	none (no result: HTR2A ag, bovine MsrA act, TbMetRS inhib, AI-2 QS modul, AHR act)
CCn1ncc2c(=O)c(C(=O)c3ccccc3)c[nH]c21	none (no result: HTR2A ag, bovine MsrA act, TbMetRS inhib, AI-2 QS modul, AHR act)
COc1cc(OC)cc(C(=O)NCC(=O)N2CCC(C)CC2)c1	HTR2A ag 27.8 | MOR ag counter inactive | m5-HT2A ag conf inactive
